Series [1] in a line: Cytotoxicity against dog MDCK cells assessed as cell viability measured after 45 hrs by Celltiter-Glo luminescence assay. Format: cell-based, Canis lupus familiaris. The method in brief:
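Non-infected MDCK cells were exposed to compound dilutions and viability was read by CellTiter-Glo luminescence. CC50 is the concentration reducing viability of uninfected cells by 50%, given as the mean of duplicate samples from three independent experiments.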
On the technique in general: In ATP-based viability assays light output follows the ATP content of the culture.

Series [2] relates to Influenza A virus. Kind of series: Antiviral activity against Influenza A virus A/WSN/33(H1N1) infected in MDCK cells assessed as inhibition of virus-induced cytopathic effect at 100 uM measured after 45 hrs by CellTiter-Glo luminescence assay. It counts as functional, organism-based. Conditions: A/WSN/1933(H1N1). In outline: (§1)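 Single-concentration screen at 100 μM in MDCK cells infected with A/WSN/33 under the same conditions: 1% FBS DMEM with 1 μg/mL trypsin, MOI 0.1, 45 h. Cytopathic effect was read by CellTiter-Glo luminescence against a DMSO negative control, from triplicate experiments.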
For orientation: Protection from cytopathic effect is a common read-out in antiviral testing.

Series [3] relates to Influenza A virus. As to the kind of experiment: Antiviral activity against Influenza A virus A/WSN/33(H1N1) infected in MDCK cells assessed as inhibition of virus-induced cytopathic effect at 100 uM measured after 45 hrs by CellTiter-Glo luminescence assay relative to control. Format: functional. Conditions: A/WSN/1933(H1N1). The method in brief: as §1
The next series deals with MDCK. As to the kind of experiment: Cytotoxicity against dog MDCK cells assessed as cell viability measured at 100 uM after 45 hrs by Celltiter-Glo luminescence assay. Format: cell-based, Canis lupus familiaris. In outline:
(§2)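 Viability screen of uninfected MDCK cells at 100 μM compound, read by CellTiter-Glo luminescence with DMSO as negative control; triplicate experiments.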

The next series has as its system Influenza A virus H3N2. As to the kind of experiment: Antiviral activity against Influenza A virus A/Texas/50/2012(H3N2) infected in MDCK cells inhibition of virus-induced cytopathic effect measured after 45 hrs by CellTiter-Glo luminescence assay. It counts as functional, organism-based. The method in brief:
(§3)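 MDCK cells (5,000/well) were seeded one day before infection. Infection medium was high-glucose DMEM with 1% FBS and trypsin (1 μg/mL). Compounds were added at various concentrations and cells infected at MOI 0.1. After 45 h, viability was read by CellTiter-Glo luminescence. IC50 was taken from dose-response curves, as the mean of duplicate samples from three independent experiments.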

A short description of series [4]: Cytotoxicity against dog MDCK cells assessed as cell viability measured at 100 uM after 45 hrs by Celltiter-Glo luminescence assay relative to control. Conditions: read-out: Activity. It counts as cell-based, Canis lupus familiaris. The method in brief:
as §2

The test system of series [5] is Influenza A virus. As to the kind of experiment: Antiviral activity against Influenza A virus A/WSN/33(H1N1) infected in MDCK cells assessed as inhibition of virus-induced cytopathic effect measured after 45 hrs by CellTiter-Glo luminescence assay. Format: functional, organism-based. Conditions: A/WSN/1933(H1N1). In outline:
as §3

The target in series [6] is Hemagglutinin (Influenza A virus) (UniProt B4URE7). Kind of series: Inhibition of Influenza A virus HA-mediated chicken erythrocytes aggregation incubated for 30 mins. The method in brief: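 Compound was 2-fold serially diluted in saline from 100 to 1.56 μM and mixed with an equal volume of influenza virus (2 HA units). Chicken red blood cells (1% v/v in saline) were then added. After 30 min at room temperature, erythrocyte aggregation was scored by eye. An anti-HA monoclonal antibody served as positive control.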

These results are taken from ChEMBL document CHEMBL4406875, “Design, synthesis and biological evaluation of amino acids-oleanolic acid conjugates as influenza virus inhibitors” (Bioorg Med Chem, 2019).

Activity calls are given as the source filed them. No cut-off for these calls is given here.

Sequence of Hemagglutinin (Influenza A virus) (B4URE7 as listed by the source): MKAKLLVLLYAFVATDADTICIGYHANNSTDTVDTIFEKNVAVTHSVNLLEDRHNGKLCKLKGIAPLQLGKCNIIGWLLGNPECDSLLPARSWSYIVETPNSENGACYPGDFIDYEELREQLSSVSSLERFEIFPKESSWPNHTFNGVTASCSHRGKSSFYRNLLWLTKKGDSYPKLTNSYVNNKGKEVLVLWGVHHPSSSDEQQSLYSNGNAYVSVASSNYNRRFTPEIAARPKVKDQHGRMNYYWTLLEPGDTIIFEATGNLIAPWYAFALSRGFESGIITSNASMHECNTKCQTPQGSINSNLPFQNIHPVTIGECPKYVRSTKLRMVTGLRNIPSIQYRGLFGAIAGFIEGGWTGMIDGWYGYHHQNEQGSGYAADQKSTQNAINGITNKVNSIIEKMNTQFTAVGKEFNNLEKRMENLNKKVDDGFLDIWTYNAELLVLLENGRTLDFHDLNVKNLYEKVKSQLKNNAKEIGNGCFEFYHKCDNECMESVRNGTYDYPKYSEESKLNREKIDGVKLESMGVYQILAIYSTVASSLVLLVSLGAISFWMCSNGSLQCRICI

Usually CC50 stands for the concentration at which the toxic effect on the cells reaches its halfway point. The term inhibition denotes the change of the read-out against control, counted positive when it falls. The IC50 is the point on the concentration scale where inhibition reaches its midpoint. For `CC1(C)CC[C@]2(C(=O)N[C@@H](CCCNC(=N)N)C(=O)O)CC[C@]3(C)C(=CC[C@@H]4[C@@]5(C)CC[C@H](O)C(C)(C)[C@@H]5CC[C@]43C)[C@@H]2C1`, in series [1], the CC50 at 45 h was greater than 100 µM. Moreover, in the series with Influenza A virus [2], the inhibition entry is “Active”. Moreover, the inhibition at 100 µM in the series with Influenza A virus [3] came to 75%. The Activity entry with MDCK was “Toxic”. In addition, the IC50 in the series with Influenza A virus H3N2 is 14.1 µM; with Influenza A virus [5], 6.64 µM. Also, the viability at 45 h, 100 µM in series [4] is 75%. The inhibition entry in series [6] is “Dose-dependent effect”.
